# Active and inactive are the calls of the source. The calls are words filed in the database; no cut-off is given here.
# Key:
# [1] = Cmax in mouse plasma at 60 mg/kg, po; format: ADME, organism-based; parameters: dose 60 mg/kg, route po
# [2] = Tmax in mouse plasma at 10 mg/kg, sc; format: ADME, organism-based
# [3] = Aqueous stability of the compound at pH 1.2 assessed as compound decomposition measured after 24 hrs by HPLC analysis; format: physicochemical; conditions: aqueous solution, read-out: Drug degradation
# Outline: (§1)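 Compounds at 10 μg/mL in Japanese Pharmacopoeia 17th ed. disintegration-test fluids (first fluid pH 1.2, second fluid pH 6.8), with 10% DMSO if needed, held at 37 °C. HPLC run at start and at 24 h. Decomposition derived from peak areas as residual content.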
# [4] = Aqueous stability of the compound at pH 6.8 assessed as compound decomposition measured after 24 hrs by HPLC analysis; format: physicochemical; conditions: aqueous solution, read-out: Drug degradation; outline: as §1
# [5] = Cmax in mouse plasma at 10 mg/kg, sc; format: ADME, organism-based; parameters: dose 10 mg/kg, route sc
# [6] = Tmax in mouse plasma at 60 mg/kg, po; format: ADME, organism-based
# [7] = MRT in mouse plasma at 60 mg/kg, po; format: ADME, organism-based
# [8] = MRT in mouse plasma at 10 mg/kg, sc; format: ADME, organism-based
# [9] = tested on: Mus musculus; assay: In vivo inhibition of entero-peptidase in mouse assessed as increase in fecal protein content at 60 mg/kg, po; format: functional, organism-based
# Outline: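 HFD-fed male mice (D12079B diet, 14–21 weeks old) dosed orally at 60 mg/kg, with 0.5% methylcellulose as vehicle. Whole feces collected overnight and fecal protein output determined.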
# [10] = Oral bioavailability in non-fasted Sprague-Dawley rat plasma at 1 mg/kg administered as cassette dose by LC/MS/MS analysis; format: ADME, organism-based; conditions: in vivo, BLD = below limit of detection
# Outline: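 Non-fasted SD rats given cassette oral dose of 1 mg/kg, suspended in 0.5% methylcellulose. Plasma obtained from collected blood; compound measured by LC–MS/MS.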
# [11] = tested on: Rattus norvegicus; assay: Anti-obesity activity in diet-induced obese F344/Jcl rat model assessed as increase in fecal protein output at 1 to 10 mg/kg, po measured on day 28; format: functional, organism-based; conditions: dose 1-10 mg/kg, time 28.0 day
# Outline: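 Male DIO F344/Jcl rats on HFD D12451 (45 kcal % fat), n = 6 per group. Oral dosing at 1, 3 or 10 mg/kg in 0.5% methylcellulose vehicle for 4 weeks from 36 weeks of age. Fecal protein output measured; mean ± SD; statistics vs vehicle.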
# [12] = tested on: Rattus norvegicus; assay: Anti-obesity activity in diet-induced obese F344/Jcl rat model assessed as reduction in food intake at 1 to 10 mg/kg, po administered for 28 days; format: functional, organism-based; conditions: dose 1-10 mg/kg, time 28.0 day
# Outline: (§2)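 Male DIO F344/Jcl rats fed HFD D12451 (45 kcal % fat, 20 kcal % protein, 35 kcal % carbohydrate) from six weeks of age. Oral dosing in 0.5% methylcellulose vehicle starts at 36 weeks of age and continues 4 weeks. Body weight recorded every 1–4 days. n = 6 per group; mean ± SD; Dunnett's t-test or one-tailed Williams' test vs vehicle.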
# [13] = tested on: Rattus norvegicus; assay: Anti-obesity activity in diet-induced obese F344/Jcl rat model assessed as body weight loss administered orally for 28 days measured every 4 days; format: functional, organism-based; conditions: route po, time 4.0 weeks, DDE = dose-dependent effect; outline: as §2
# [14] = Permeability of the compound at pH 7.4 by PAMPA; format: ADME; conditions: read-out: permeability
# [15] = Permeability of the compound at pH 5.0 by PAMPA; format: ADME; conditions: read-out: permeability
# [16] = target: Enteropeptidase (Homo sapiens) (UniProt P98073); assay: Inhibition of human recombinant Enteropeptidase assessed as inhibition based on initial velocity using 5FAM-Abu-Gly-Asp -Asp-Asp -Lys-Ile-Val-Gly-Gly-Lys-(CPQ2)-Lys-Lys-NH2 as substrate by fluorescence based plate reader method; conditions: TDE = time-dependent effect
# Outline: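 Human recombinant enzyme prepared as a 24 mU/mL solution in 50 mM tricine pH 8.0, 0.01% Tween 20, 10 mM CaCl2. Compound in DMSO/buffer mixed with 2.1 μM substrate solution; enzyme added to start the reaction at room temperature. Fluorescence (ex 485/em 535 nm) read at 6 min. Inhibition taken relative to no-compound and no-enzyme controls. IC50 with 95% CI.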
# Sequence of Enteropeptidase (Homo sapiens) (P98073 2-784 limits assumed): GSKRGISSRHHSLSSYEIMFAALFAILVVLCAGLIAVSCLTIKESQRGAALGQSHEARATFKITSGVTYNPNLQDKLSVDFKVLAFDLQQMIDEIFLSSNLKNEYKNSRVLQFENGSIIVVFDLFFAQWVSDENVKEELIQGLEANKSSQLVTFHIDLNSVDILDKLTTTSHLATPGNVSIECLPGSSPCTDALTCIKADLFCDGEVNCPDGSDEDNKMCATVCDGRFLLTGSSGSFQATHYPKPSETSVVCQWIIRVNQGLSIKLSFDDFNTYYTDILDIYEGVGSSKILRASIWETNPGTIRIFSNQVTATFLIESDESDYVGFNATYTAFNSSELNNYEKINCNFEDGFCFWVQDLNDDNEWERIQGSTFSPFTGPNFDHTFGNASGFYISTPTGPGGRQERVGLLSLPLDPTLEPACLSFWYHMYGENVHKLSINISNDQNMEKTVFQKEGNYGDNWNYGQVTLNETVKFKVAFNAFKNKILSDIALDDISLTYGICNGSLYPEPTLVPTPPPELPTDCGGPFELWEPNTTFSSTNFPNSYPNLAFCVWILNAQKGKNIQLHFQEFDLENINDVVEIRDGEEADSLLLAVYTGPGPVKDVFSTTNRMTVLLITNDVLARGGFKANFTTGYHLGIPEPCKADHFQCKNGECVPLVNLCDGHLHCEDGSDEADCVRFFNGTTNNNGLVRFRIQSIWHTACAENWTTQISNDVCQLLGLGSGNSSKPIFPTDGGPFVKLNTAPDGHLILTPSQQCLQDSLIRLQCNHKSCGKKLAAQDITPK
# Sequence of Enteropeptidase (Homo sapiens) (P98073 785-1019 limits assumed): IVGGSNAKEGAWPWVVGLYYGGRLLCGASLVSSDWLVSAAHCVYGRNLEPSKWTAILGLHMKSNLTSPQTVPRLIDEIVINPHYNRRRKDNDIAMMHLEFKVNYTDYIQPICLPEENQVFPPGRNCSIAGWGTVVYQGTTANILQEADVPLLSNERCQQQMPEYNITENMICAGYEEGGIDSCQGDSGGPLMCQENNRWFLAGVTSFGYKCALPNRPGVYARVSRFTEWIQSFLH
degraded at 24 h [3],degraded at 24 h [4],Papp [14],Papp [15],inhibition [16],SMILES,also measured
2.5%,5%,,,,Cl.N=C(N)Nc1ccc(C(=O)Oc2ccc(CC(=O)N[C@@H](CC(=O)O)C(=O)O)cc2)cc1,Cmax [1]: 1360 ng/mL; Tmax [2]: 30 min; Cmax [5]: 13400 ng/mL; Tmax [6]: 1.67 h; MRT [7]: 5.07 h; MRT [8]: 58.8 min; inhibition [9]: Active
,,,,,N=C(N)Nc1ccc(C(=O)Oc2cccc(C3=NO[C@](CC(=O)O)(C(=O)O)C3)c2)cc1,F [10]: Bld; Activity [11]: Active; Activity [12]: Active; Activity [13]: Dde
,,0.2 ×10⁻⁶ cm/s,0.2 ×10⁻⁶ cm/s,Tde,N=C(N)Nc1ccc(C(=O)Oc2ccc(CC(=O)NCC(=O)O)cc2)cc1.O=C(O)C(F)(F)F,
2.8%,5.8%,,,,N=C(N)Nc1ccc(C(=O)Oc2cccc(CC(=O)N[C@@H](CC(=O)O)C(=O)O)c2)cc1,
,,< 0.2 ×10⁻⁶ cm/s,< 0.2 ×10⁻⁶ cm/s,Tde,CS(=O)(=O)O.N=C(N)Nc1ccc(C(=O)Oc2ccccc2)cc1,
3.9%,8.6%,,,,N=C(N)Nc1ccc(C(=O)Oc2cccc(C(=O)N[C@@H](CC(=O)O)C(=O)O)c2)cc1,
